A short description of data set [1]: Maximum plasma concentration after p.o. (10 mpk) administration in rats. In kind it is ADME, organism-based. The settings on record: rat, po, 10 mg/kg. Details: route oral. In outline:
(§1)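 Rats were anesthetized and fitted with catheters in the left jugular vein (dosing) and left carotid artery (sampling). Next day, conscious rats were dosed iv at 2 mpk or orally by gastric lavage at 10 mpk. Blood was drawn before dosing and at increasing times after. Plasma inhibitor levels gave concentration–time curves. F was derived by comparing dose-normalized AUCs from oral and iv dosing.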

A short description of data set [2]: Clearance values in rats after iv administration. The settings on record: rat, in vivo. The data set is classed as ADME, organism-based. In outline:
as §1

Data set [3] addresses T1, Coagulation factor X (Homo sapiens, UniProt P00742). Description: (§2) In vitro inhibitory activity against Coagulation factor X. In outline:
(§3)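 Ki from the dependence of initial rate on inhibitor concentration. Proteinase (human FXa, or bovine trypsin) equilibrated with inhibitor, then chromogenic substrate added. p-Nitroaniline release followed as the absorbance increase at 405 nm.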

A short description of data set [4]: Partition coefficient (logP). The settings on record: octanol/water. The data set is classed as physicochemical.
Data set [5] in a line: pKa was determined. In kind it is physicochemical.
Data set [6] can be described thus: Half life in rats. The settings on record: rat, in vivo. In kind it is ADME, organism-based. In outline:
as §1

Data set [7] in a line: Maximum time of retention in plasma, after peroral (10 mpk) administration in rats. The data set is classed as ADME, organism-based. The following applies: rat, po, 10 mg/kg. In outline: as §1
The target of data set [8] is T2, Serine protease 1 (Bos taurus, UniProt P00760).
T2 sequence (P00760 whole entry): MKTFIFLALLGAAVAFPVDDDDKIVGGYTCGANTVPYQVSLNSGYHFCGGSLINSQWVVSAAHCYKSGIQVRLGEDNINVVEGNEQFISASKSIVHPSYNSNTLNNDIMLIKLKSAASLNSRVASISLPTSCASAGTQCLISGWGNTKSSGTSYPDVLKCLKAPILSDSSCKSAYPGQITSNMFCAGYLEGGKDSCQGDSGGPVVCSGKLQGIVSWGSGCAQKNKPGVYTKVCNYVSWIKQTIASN
Description: In vitro inhibitory activity against bovine trypsin. The essentials: as §3

The nature of data set [9]: Oral bioavailability in rat. The data set is classed as ADME, organism-based. The following applies: in vivo. In outline:
as §1

The target in a further data set is Prothrombin (Homo sapiens, UniProt P00734). Description: In vitro inhibitory activity against human thrombin(IIa).
Data set [10] addresses T2, Serine protease 1. Description: In vitro iinhibitory activity against bovine trypsin. In outline:
(§4)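 Ki values for bovine trypsin and human factor Xa came from the inhibitor-concentration dependence of the initial rate of p-nitroaniline release. Enzyme and inhibitor were equilibrated first, then chromogenic substrate was added, and the rate of absorbance increase at 405 nm was followed.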

Data set [11] deals with T1, Coagulation factor X. The data set is described as §2. The essentials: as §4
The source holds these as a separate data set.

Molecules are shown by their SMILES.

The source of these data is ChEMBL document CHEMBL1130400, “Discovery of a novel, selective, and orally bioavailable class of thrombin inhibitors incorporating aminopyridyl moieties at the P1 position” (J Med Chem, 1997).

T1 sequence (P00742 41-179 limits assumed): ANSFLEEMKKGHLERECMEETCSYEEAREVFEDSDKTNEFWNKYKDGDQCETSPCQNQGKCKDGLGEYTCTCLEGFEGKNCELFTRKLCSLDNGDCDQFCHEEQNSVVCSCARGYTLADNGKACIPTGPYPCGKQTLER
T1 sequence (P00742 235-488 limits assumed): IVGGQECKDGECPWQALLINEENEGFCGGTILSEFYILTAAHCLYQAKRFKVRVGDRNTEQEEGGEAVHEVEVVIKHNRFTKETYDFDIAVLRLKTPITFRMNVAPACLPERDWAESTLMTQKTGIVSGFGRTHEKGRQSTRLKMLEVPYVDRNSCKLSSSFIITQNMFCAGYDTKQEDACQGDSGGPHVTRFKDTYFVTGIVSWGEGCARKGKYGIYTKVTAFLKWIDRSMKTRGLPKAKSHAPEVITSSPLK

As for `Nc1ccc(CNC(=O)[C@@H]2CCCN2C(=O)[C@@H](Cc2ccc(Cl)c(Cl)c2)NS(=O)(=O)Cc2ccccc2)cc1`, the highest level in [1] (Cmax) was 660 nM. The clearance in data set [2] was found to be 71 mL/min/kg. For the same compound, the Ki at Coagulation factor X [3] stood at 10 µM; at Serine protease 1 [8], 12 µM. Besides, the log partition coefficient (logP) in [4] was > 3.68. For the same compound, the pKa in data set [5] worked out at 4.8. The compound also returned a half-life in [6] of 20 min. Further, the Tmax in data set [7] is 53 min. Moreover, the bioavailability in data set [9] is 35%.

Compound `CC(C)(C)OC(=O)N[C@@H](C(=O)N1CCC[C@H]1C(=O)NCc1ccc(N)nc1)C(C1CCCCC1)C1CCCCC1` yielded a Cmax in [1] of 1430 nM. This compound gave a clearance in data set [2] of 27 mL/min/kg. For the same compound, the Ki on Coagulation factor X [3] was found to be 4.4 µM; at Prothrombin, 0.003 µM; on Serine protease 1 [8] it was 0.657 µM. In data set [4], the logP was > 3.35. The pKa in [5] amounted to 6.5. For the same compound, in data set [6], the half-life turned out to be 35 min. Besides, the Tmax in [7] is 120 min. For the same compound, in [9], the bioavailability came out at 60%.

On to `CN[C@H](Cc1ccccc1)C(=O)N1CCC[C@H]1C(=O)NC[C@H]1CC[C@H](N)CC1`, for which the Ki on Coagulation factor X [3] is > 1000 µM; on Serine protease 1 [8], 11 µM. For the same compound, the logP in data set [4] was -1.68. The compound further showed a pKa in [5] of 10.2. The compound further had a bioavailability in data set [9] of 1%.

As for `Nc1ccc(CNC(=O)[C@@H]2CCCN2C(=O)[C@H](N)C(C2CCCCC2)C2CCCCC2)cn1`, the Cmax in [1] amounted to 530 nM. The clearance in data set [2] was > 200 mL/min/kg. For the same compound, the figures for the Ki at Coagulation factor X [3], on Prothrombin and at Serine protease 1 [8] were 8.3 µM, 0.00082 µM and 1.2 µM, respectively. This compound also displayed a logP in data set [4] of 2.21. In data set [5], this compound had a pKa of 6.2. This compound also registered a half-life in data set [6] of 102 min. Further, the Tmax in data set [7] was 26 min. Also, in data set [9], the bioavailability turned out to be 76%.

With `Cc1cc(N)nc(C)c1CNC(=O)[C@@H]1CCCN1C(=O)[C@H](N)C(c1ccccc1)c1ccccc1`, the Ki amounted to 240 µM at Coagulation factor X [3], 0.01 µM at Prothrombin and 8.3 µM on Serine protease 1 [8].

Turning to `CC(C)(C)OC(=O)N[C@H](Cc1ccccc1)C(=O)N1CCC[C@H]1C(=O)NCc1ccc(N)cc1`, the Ki at Coagulation factor X [3] turned out to be 420 µM; at Prothrombin it was 3.7 µM; on Serine protease 1 [8] it was 233 µM.

For `CC(C)(C)OC(=O)N[C@@H](C(=O)N1CCC[C@H]1C(=O)NCc1csc(N)n1)C(C1CCCCC1)C1CCCCC1`, the results for the Ki on Coagulation factor X [3], on Serine protease 1 [10] and on Prothrombin were > 100 µM, 52 µM and 0.35 µM, respectively.

As for `Nc1nc(CNC(=O)[C@@H]2CCCN2C(=O)[C@H](N)C(c2ccccc2)c2ccccc2)cs1`, the Ki was > 100 µM at Coagulation factor X [3], 0.35 µM at Prothrombin and 277 µM on Serine protease 1 [8].

As to `O=C(NCc1ccccc1)[C@@H]1CCCN1C(=O)[C@@H](Cc1ccc(Cl)c(Cl)c1)NS(=O)(=O)Cc1ccccc1`, the results for the Ki at Coagulation factor X [3], at Prothrombin and on Serine protease 1 [8] were 14 µM, 0.11 µM and 384 µM, respectively.

In the case of `Nc1nc(CNC(=O)[C@@H]2CCCN2C(=O)[C@H](N)C(C2CCCCC2)C2CCCCC2)cs1`, the inhibitory constant (Ki) on Coagulation factor X [3] is > 100 µM; on Prothrombin it was 0.07 µM; on Serine protease 1 [8] it was 144 µM.

`Cc1cc(N)nc(C)c1CNC(=O)[C@@H]1CCCN1C(=O)[C@H](N)C(C1CCCCC1)C1CCCCC1`: the Ki on Coagulation factor X [3] was 160 µM; on Serine protease 1 [8] it was 3 µM.

Turning to `Nc1ccc(CNC(=O)[C@@H]2CCCN2C(=O)[C@H](N)C(c2ccccc2)c2ccccc2)cn1`, the Ki at Coagulation factor X [3] worked out at 94 µM; at Prothrombin, 0.012 µM; on Serine protease 1 [8], 5.4 µM.

Take `O=C(NCc1cccnc1)[C@@H]1CCCN1C(=O)[C@@H](Cc1ccc(Cl)c(Cl)c1)NS(=O)(=O)Cc1ccccc1`: the results for the inhibition constant (Ki) at Coagulation factor X [3], at Prothrombin and on Serine protease 1 [8] were 230 µM, 0.38 µM and 284 µM, respectively.

For `Nc1ccc(CNC(=O)[C@@H]2CCCN2C(=O)[C@@H](Cc2ccc(Cl)c(Cl)c2)NS(=O)(=O)Cc2ccccc2)cn1`, the Ki at Coagulation factor X [3] was found to be 7.6 µM; at Prothrombin, 0.003 µM; at Serine protease 1 [8], 0.43 µM.

`Cc1cc(N)nc(C)c1CNC(=O)[C@@H]1CCCN1C(=O)[C@H](NC(=O)OC(C)(C)C)C(c1ccccc1)c1ccccc1` showed a Cmax in data set [1] of 610 nM. The clearance in data set [2] is 76 mL/min/kg. Moreover, the Ki at Coagulation factor X [3] is 160 µM; on Prothrombin it was 0.0036 µM; on Serine protease 1 [8], 2.5 µM. In [4], the logP is 1.65. For the same compound, the half-life in [6] was 50 min. The Tmax in [7] is 53 min. In data set [9], this compound gave a bioavailability of 40%.

Turning to `Nc1cc(CNC(=O)[C@@H]2CCCN2C(=O)[C@@H](Cc2ccc(Cl)c(Cl)c2)NS(=O)(=O)Cc2ccccc2)cs1`, the Ki at Prothrombin is 0.13 µM; at Serine protease 1 [8] it was 56 µM; on Coagulation factor X [11] it was > 100 µM.

Regarding `CC(C)(C)OC(=O)N[C@@H](C(=O)N1CCC[C@H]1C(=O)NCc1csc(N)c1)C(C1CCCCC1)C1CCCCC1`, the inhibition constant (Ki) on Coagulation factor X [3] turned out to be 27 µM; at Prothrombin it was 0.56 µM; at Serine protease 1 [8], 45 µM.

On to `CC(C)(C)OC(=O)N[C@@H](C(=O)N1CCC[C@H]1C(=O)NCc1csc(N)n1)C(c1ccccc1)c1ccccc1`, for which the inhibition constant Ki at Coagulation factor X [3] is > 100 µM; at Prothrombin, 0.9 µM; on Serine protease 1 [8], > 100 µM.

`Cc1cc(N)nc(C)c1CNC(=O)[C@@H]1CCCN1C(=O)[C@@H](Cc1ccc(Cl)c(Cl)c1)NS(=O)(=O)Cc1ccccc1`: the results for the Ki at Coagulation factor X [3], on Prothrombin and on Serine protease 1 [8] were 52 µM, 0.011 µM and 8.9 µM, respectively.

For `Cc1cc(N)nc(C)c1CNC(=O)[C@@H]1CCCN1C(=O)[C@H](NC(=O)OC(C)(C)C)C(C1CCCCC1)C1CCCCC1`, the Ki at Coagulation factor X [3] was 16 µM; on Prothrombin, 0.0022 µM; at Serine protease 1 [8], 1.5 µM.

Consider `O=C(NCc1ccncc1)[C@@H]1CCCN1C(=O)[C@@H](Cc1ccc(Cl)c(Cl)c1)NS(=O)(=O)Cc1ccccc1`, for which the Ki on Coagulation factor X [3] is > 200 µM; at Prothrombin, 0.51 µM; on Serine protease 1 [8], 31 µM.

For `CC(C)(C)OC(=O)N[C@@H](C(=O)N1CCC[C@H]1C(=O)NCc1ccc(N)nc1)C(c1ccccc1)c1ccccc1`, the values for the Ki on Coagulation factor X [3], on Prothrombin and at Serine protease 1 [8] were > 200 µM, 0.0076 µM and 1.3 µM, respectively.

Take `Nc1nc(CNC(=O)[C@@H]2CCCN2C(=O)[C@@H](Cc2ccc(Cl)c(Cl)c2)NS(=O)(=O)Cc2ccccc2)cs1`: the inhibition constant Ki at Coagulation factor X [3] is > 100 µM; at Prothrombin it was 0.36 µM; on Serine protease 1 [8], 767 µM.

The term Cmax denotes the peak of the concentration-time curve. For orientation: clearance means a measure of how efficiently the substance is removed, as volume per time. Read a high clearance as efficient removal. As usually defined, the Ki is a measure of affinity in units of concentration, obtained from inhibition or displacement. Lower therefore signals a stronger hold on the target. A word on the logP: it is the decadic logarithm of the partition coefficient of the neutral form, usually between octanol and water. High values mean a more lipophilic compound, low ones a more hydrophilic compound. A word on the pKa: it is the pH at which an ionisable group is half protonated. Low readings indicate a stronger acid or weaker base, high ones a weaker acid or stronger base. What is called half-life is the time needed for the level to fall by half in the phase considered. The term Tmax denotes the time at which the peak concentration occurs. As usually defined, the bioavailability is the share of a dose that reaches the circulation, judged against a reference dose that is usually intravenous.
